Measured values as given in ChEMBL document CHEMBL2424590, “4-[18F]Fluoro-m-hydroxyphenethylguanidine: a radiopharmaceutical for quantifying regional cardiac sympathetic nerve density with positron emission tomography” (J Med Chem, 2013).

How the values were obtained:
[1] = Drug uptake in rhesus macaque monkey myocardium at 0.1 mCi by compartmental modeling analysis; assay type: ADME, tissue-based, Macaca mulatta
Summary of the method: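 Same monkey for all studies. Desipramine (0.010, 0.0316, 0.10 or 1.0 mg/kg; n = 1 each) in 2.0 mL saline infused i.v. over 20 min, with tracer injected 10 min after the infusion ended; 4 control studies. ROIs on myocardium and basal LV blood pool drawn on summed final four frames. Cp(t) derived from Cwb(t) × intact fraction × Cp/Cwb. Ki from compartmental modelling and Kp as Patlak slope, fitted against DMI dose to a variable-slope sigmoidal model.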

Blood [2] = experiment: Biodistribution in Sprague-Dawley rat blood at 20 to 120 uCi, iv after 120 mins by gamma counting analysis; assay type: ADME, organism-based; details: in vivo, 2 h
Summary of the method: (§1)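 Sprague-Dawley rats (280–330 g), 2 male and 2 female per time point (5, 30, 60, 120 min), under light isoflurane, received a tail-vein bolus of 20–120 μCi tracer in 0.05–0.10 mL isotonic 60 mM sodium phosphate, pH 5.4. Tissues were weighed and gamma-counted. Decay-corrected dpm/g was normalized to injected dpm per kg body weight (%ID·kg/g).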

Rattus norvegicus [3] = experiment: Biodistribution in Sprague-Dawley rat uterus at 20 to 120 uCi, iv after 120 mins by gamma counting analysis; assay type: ADME, organism-based; details: in vivo, 2 h
Summary of the method: (§2)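 Male and female rats (2 per sex per time point, 280–330 g) under light isoflurane given tail-vein bolus of 20–120 μCi tracer in 0.05–0.10 mL isotonic 60 mM sodium phosphate, pH 5.4. Tissues sampled at 5, 30, 60 or 120 min, weighed and gamma-counted. Decay-corrected dpm per gram normalised to injected dpm and body weight, given as %ID·kg/g.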

Ovary = experiment: Biodistribution in Sprague-Dawley rat ovary at 20 to 120 uCi, iv after 120 mins by gamma counting analysis; assay type: ADME, organism-based, Female gonad; details: in vivo, 2 h
Summary of the method: as §1, with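 “g)” for “g), 2 male and 2 female per time point (5, 30, 60, 120 min),”, “isoflurane” for “isoflurane,”, “Sampling was at 5, 30, 60 or 120 min. […]” for “Tissues”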

Adrenal [4] = experiment: Biodistribution in Sprague-Dawley rat adrenal at 20 to 120 uCi, iv after 120 mins by gamma counting analysis; assay type: ADME, organism-based, Adrenal tissue; details: in vivo, 2 h; summary of the method: as §1
Pancreas [5] = experiment: Biodistribution in Sprague-Dawley rat pancreas at 20 to 120 uCi, iv after 120 mins by gamma counting analysis; assay type: ADME, organism-based; details: in vivo, 2 h; summary of the method: as §1
Liver [6] = experiment: Biodistribution in Sprague-Dawley rat liver at 20 to 120 uCi, iv after 120 mins by gamma counting analysis; assay type: ADME, organism-based; details: in vivo, 2 h; summary of the method: as §1
Lung [7] = experiment: Biodistribution in Sprague-Dawley rat lung at 20 to 120 uCi, iv after 120 mins by gamma counting analysis; assay type: ADME, organism-based; details: in vivo, 2 h; summary of the method: as §1
Heart [8] = experiment: Biodistribution in Sprague-Dawley rat heart at 20 to 120 uCi, iv after 120 mins by gamma counting analysis; assay type: ADME, organism-based; details: in vivo, 2 h; summary of the method: as §1
Blood [9] = experiment: Biodistribution in Sprague-Dawley rat blood at 20 to 120 uCi, iv after 60 mins by gamma counting analysis; assay type: ADME, organism-based; details: in vivo, 1 h; summary of the method: as §1
Bone [10] = experiment: Biodistribution in Sprague-Dawley rat bone at 20 to 120 uCi, iv after 60 mins by gamma counting analysis; assay type: ADME, organism-based, Bone element; details: in vivo, 1 h; summary of the method: as §1
Testes [11] = experiment: Biodistribution in Sprague-Dawley rat testes at 20 to 120 uCi, iv after 60 mins by gamma counting analysis; assay type: ADME, organism-based, Testis; details: in vivo, 1 h; summary of the method: as §2
Rattus norvegicus [12] = experiment: Biodistribution in Sprague-Dawley rat uterus at 20 to 120 uCi, iv after 60 mins by gamma counting analysis; assay type: ADME, organism-based; details: in vivo, 1 h; summary of the method: as §2
Adrenal [13] = experiment: Biodistribution in Sprague-Dawley rat adrenal at 20 to 120 uCi, iv after 60 mins by gamma counting analysis; assay type: ADME, organism-based, Adrenal tissue; details: in vivo, 1 h; summary of the method: as §1
Liver [14] = experiment: Biodistribution in Sprague-Dawley rat liver at 20 to 120 uCi, iv after 60 mins by gamma counting analysis; assay type: ADME, organism-based; details: in vivo, 1 h; summary of the method: as §1
Heart [15] = experiment: Biodistribution in Sprague-Dawley rat heart at 20 to 120 uCi, iv after 60 mins by gamma counting analysis; assay type: ADME, organism-based; details: in vivo, 1 h; summary of the method: as §1
Testes [16] = experiment: Biodistribution in Sprague-Dawley rat testes at 20 to 120 uCi, iv after 30 mins by gamma counting analysis; assay type: ADME, organism-based, Testis; details: in vivo, 0.5 h; summary of the method: as §2
Rattus norvegicus [17] = experiment: Biodistribution in Sprague-Dawley rat uterus at 20 to 120 uCi, iv after 30 mins by gamma counting analysis; assay type: ADME, organism-based; details: in vivo, 0.5 h; summary of the method: as §2
Adrenal [18] = experiment: Biodistribution in Sprague-Dawley rat adrenal at 20 to 120 uCi, iv after 30 mins by gamma counting analysis; assay type: ADME, organism-based, Adrenal tissue; details: in vivo, 0.5 h; summary of the method: as §1
Spleen [19] = experiment: Biodistribution in Sprague-Dawley rat spleen at 20 to 120 uCi, iv after 30 mins by gamma counting analysis; assay type: ADME, organism-based; details: in vivo, 0.5 h; summary of the method: as §1
Heart [20] = experiment: Biodistribution in Sprague-Dawley rat heart at 20 to 120 uCi, iv after 30 mins by gamma counting analysis; assay type: ADME, organism-based; details: in vivo, 0.5 h; summary of the method: as §1
Rattus norvegicus [21] = experiment: Biodistribution in Sprague-Dawley rat eyeballs at 20 to 120 uCi, iv after 30 mins by gamma counting analysis; assay type: ADME, organism-based, Eyeball of camera-type eye; details: in vivo, 0.5 h; summary of the method: as §1
Blood [22] = experiment: Biodistribution in Sprague-Dawley rat blood at 20 to 120 uCi, iv after 5 mins by gamma counting analysis; assay type: ADME, organism-based; details: in vivo; summary of the method: as §1
Bone [23] = experiment: Biodistribution in Sprague-Dawley rat bone at 20 to 120 uCi, iv after 5 mins by gamma counting analysis; assay type: ADME, organism-based, Bone element; details: in vivo; summary of the method: as §1
Spleen [24] = experiment: Biodistribution in Sprague-Dawley rat spleen at 20 to 120 uCi, iv after 5 mins by gamma counting analysis; assay type: ADME, organism-based; details: in vivo; summary of the method: as §2
Pancreas [25] = experiment: Biodistribution in Sprague-Dawley rat pancreas at 20 to 120 uCi, iv after 5 mins by gamma counting analysis; assay type: ADME, organism-based; details: in vivo; summary of the method: as §1
Lung [26] = experiment: Biodistribution in Sprague-Dawley rat lung at 20 to 120 uCi, iv after 5 mins by gamma counting analysis; assay type: ADME, organism-based; details: in vivo; summary of the method: as §1
Brain = experiment: Biodistribution in Sprague-Dawley rat brain at 20 to 120 uCi, iv after 5 mins by gamma counting analysis; assay type: ADME, organism-based; details: in vivo; summary of the method: as §1
[27] = Drug uptake in rhesus macaque monkey adrenal glands 5 to 6 mCi, iv after 90 mins by PET analysis in presence of desipramine; assay type: ADME, organism-based, Macaca mulatta, Adrenal gland; details: in vivo, 1.5 h
[28] = Drug metabolism in rhesus macaque monkey spinal column assessed as fluorine-18 level at 5 to 6 mCi, iv after 90 mins by transaxial PET analysis; assay type: ADME, organism-based, Macaca mulatta; details: in vivo, 1.5 h
Nucleic Acid = experiment: Ratio of drug level in heart to blood in rhesus macaque monkey at 5 to 6 mCi, iv after 90 mins by PET analysis; assay type: ADME, organism-based, Macaca mulatta; details: other tissue, 1.5 h
[29] = Drug uptake in rhesus macaque monkey lung at 5 to 6 mCi, iv after 90 mins by PET analysis; assay type: ADME, organism-based, Macaca mulatta; details: in vivo, 1.5 h
[30] = Drug uptake in rhesus macaque monkey left ventricle at 5 to 6 mCi, iv after 90 mins by PET analysis; assay type: ADME, organism-based, Macaca mulatta, Heart left ventricle; details: in vivo, 1.5 h
[31] = Drug uptake in Sprague-Dawley rat heart sympathetic neurons measured per gram wet mass of heart at 2 uCi/mL administered as infusion for 10 mins measured after 120 mins by gamma counting analysis; assay type: ADME, tissue-based; details: sympathetic neuron, 2 h
Summary of the method: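 Isolated working rat hearts perfused with 54 μM corticosterone in all perfusates to block uptake-2. Tracer infused at <10 nM total mass for 10 min to measure neuronal uptake rate (mL/min/g wet), then switched to normal perfusate to follow clearance over 2 h.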

[32] = Drug excretion in rat urinary bladder at 0.5 mCi by PET analysis; details: in vivo

Ki [1]: 0.341 mL/min/g
Drug uptake (Blood [2]): 0.009 % ID/g
Drug uptake (Rattus norvegicus [3]): 0.081 %IDKg/g
Drug uptake (Ovary): 0.129 %IDKg/g
Drug uptake (Adrenal [4]): 0.133 %IDKg/g
Drug uptake (Pancreas [5]): 0.121 %IDKg/g
Drug uptake (Liver [6]): 0.233 %IDKg/g
Drug uptake (Lung [7]): 0.036 %IDKg/g
Drug uptake (Heart [8]): 0.347 %IDKg/g
Drug uptake (Blood [9]): 0.016 % ID/g
Drug uptake (Bone [10]): 0.027 % ID/g
Drug uptake (Testes [11]): 0.008 %IDKg/g
Drug uptake (Rattus norvegicus [12]): 0.112 %IDKg/g
Drug uptake (Adrenal [13]): 0.193 %IDKg/g
Drug uptake (Liver [14]): 0.35 %IDKg/g
Drug uptake (Heart [15]): 0.526 %IDKg/g
Drug uptake (Testes [16]): 0.01 %IDKg/g
Drug uptake (Rattus norvegicus [17]): 0.155 %IDKg/g
Drug uptake (Adrenal [18]): 0.181 %IDKg/g
Drug uptake (Spleen [19]): 0.262 %IDKg/g
Drug uptake (Heart [20]): 0.602 %IDKg/g
Drug uptake (Rattus norvegicus [21]): 0.04 %IDKg/g
Drug uptake (Blood [22]): 0.062 %ID·kg/g
Drug uptake (Bone [23]): 0.06 %ID·kg/g
Drug uptake (Spleen [24]): 0.268 %IDKg/g
Drug uptake (Pancreas [25]): 0.137 %IDKg/g
Drug uptake (Lung [26]): 0.267 %IDKg/g
Drug uptake (Brain): 0.004 %IDKg/g
Drug uptake [27]: Not Active
Drug metabolism [28]: Active
Ratio (Nucleic Acid): 3
Drug uptake [29]: Not Active
Drug uptake [30]: Active
Kup [31]: 0.77 mL/min
Drug excretion [32]: 19.9 %ID
Compound: N=C(N)NCCc1ccc([18F])c(O)c1
